From PubChem
This is a sample that favours compounds with a hit; in the whole collection about 8.9% have one here.
MT stabilize HCS – microtubule stabilizers in HeLa cells, primary screen, imaging, high-content imaging. HeLa tubulin immunostaining HCS, 24 h; share of cells brighter than vehicle mean+2SD. % tubulin-high responders, % at 10 µM. 200,000 compounds, 0.83% hits. AID 2205, 2009;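 active means plate Z-score above 3 for both tubulin-high and condensed-nucleus cell shares, with cell loss under 80%, at 10 µM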;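 further: anti alpha tubulin signal scored within the nucleus-defined area of each cell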
L major viab – Leishmania major promastigote growth inhibition, primary screen; 200,000 compounds, 9% hits; AID 1063, 2008; Leishmania major promastigotes, resazurin fluorescence viability; inhibition, % at 10 µM; in the data active means inhibition above about 50%;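 further: promastigotes grown with compound for 44 hours at 28 °C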
HSV augment – enhancers of HSV replication in host cells, fold increase, host cell viability; maximum fold increase; 220,000 compounds, 0.005% hits; AID 1956, 2009; HSV replication augmentation in cells; in the data active means maximum fold increase above about 1.5; inconclusive means no clear call, values can overlap the other calls; tested in PC3 cells
bCat nuc transl – modulators of beta-catenin nuclear translocation, primary screen, imaging, HeLa cells, immunofluorescence, high-content | nuclear translocation activity, % at 5 µM | 190,000 compounds, 0.3% hits | AID 1665, 2009;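 active means nuclear translocation activity above 50% at 5 µM, with a well cell count of 50 or more; inconclusive means wells under 50 cells across six images, flagged as toxic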;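 further: per-cell ratio of nuclear to cytoplasmic median beta-catenin stain intensity; plate controls were DMSO negative control for no effect and GSK-3 inhibitor IX positive control for full effect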
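test system = HeLa cells, endogenous beta-catenin | dosing = single 5 µM dose plus 0.02–20 µM confirmation series | times = compound treatment 24 h, 37°C, 5% CO2 | technique = beta-catenin immunofluorescence imaging with DAPI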
Dynein transport – inhibitors of GR-EGFP nuclear translocation, primary screen, dynein cargo transport inhibitor project, imaging, high-content, 3617.4 mouse cells; test concentration mostly 20 µM; stimulated with dexamethasone, 1 µM; hits give low values; z-score, hits read low; 220,000 compounds, 0.47% hits; AID 1381, 2008;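 active means plate z-score of nuclear minus cytoplasmic receptor signal below a set negative limit, without overly bright fluorescence or cell loss, cut at about -3.5 in these data, passing the limit was not always enough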;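 further: z-score of nuclear minus cytoplasmic ring GR-EGFP intensity difference per well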
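medium = tetracycline-free induction medium containing charcoal-stripped FBS | probe or stimulus = dexamethasone, 1.0 µM final | timing = 48 h induction, then 1 h compound, then 30 min agonist, 37 °C | detection = automated 10x imaging of fixed Hoechst-stained cells | read-out basis = nuclear versus cytoplasmic GR-EGFP signal, averaged per well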
Starred values were filed as active, the others as inactive; i = inactive; u = inconclusive; x = not tested or not shown.

SMILES	MT stabilize HCS	L major viab	HSV augment	bCat nuc transl	Dynein transport
CC(=O)Nc1ccc(NC(=O)C(C)OC(=O)CN(C)S(=O)(=O)c2ccc(Cl)cc2)cc1 (centres undefined)	2	-1	i	x	1.9
Cc1cccc(NC(=S)NC2CCN(Cc3ccccc3)CC2)c1C	5	89*	x	x	0.71
Cc1ccc(-n2c(C)cc(C(=O)CN3CCOCC3)c2C)cc1	2	6	i	2	-1.2
O=C1Nc2ccccc2C1(c1ccccc1)c1ccccc1	3	4	i	0	-0.25
O=[N+]([O-])c1ccc(NNC(=S)Nc2ccccc2)cc1	3	53*	x	-1	-0.24
N#CC1=C2SCC(O)(c3ccccc3)N2C(=O)CC1c1cccs1 (centres undefined)	32*	90*	i	176*	-0.76
COc1cccc(NC(=O)Cn2c(=O)oc3cc(S(=O)(=O)N4CCCC4)ccc32)c1	x	x	i	2	-0.15
CCNc1nc(NC(C)(C)C)nc(N2CCCC2)n1	2	80*	x	-1	0.15
COc1cc2c3c(c1)/C(=C1/SC(NC(C)=O)=NC1=O)C(=O)N3C(C)(C)C=C2C	4	-7	i	x	-0.39
Fc1ccc(CSc2ccc3nnc(-c4ccccn4)n3n2)cc1	1	96*	i	1	-0.81
Cc1ccc(NC(=O)c2ccc(S(=O)(=O)C(F)F)cc2)c(C)c1	2	3	i	0	2.1
CCOc1ccc(/C=N/O)cc1	1	5	i	-4	1.1
C(=C\c1nccc2c1[nH]c1ccccc12)/c1ccccc1	x	x	i	2	-0.39
CC(C)Oc1ccc(Cc2cnc(N)nc2N)cc1	2	58*	i	11	0.84
COc1ccc(-c2csc(NC(=O)c3ccc(OCC(=O)N4CCOCC4)c(OC)c3)n2)cc1OC	4	71*	i	x	1.6
NC(=O)c1cccnc1Oc1cccc(Cl)c1	1	-6	i	-4	1.1
COc1ccc(C(CC(=O)O)NC(=O)COc2ccccc2)cc1 (centres undefined)	4	-6	i	-1	-0.85
CCOC(=O)c1ccc(-c2ccc(C3Nc4ccccc4C(=O)N3O)o2)cc1 (centres undefined)	2	98*	i	5	0.2
CCCCOc1ccc(Cc2cnc(N)nc2N)cc1	x	x	i	1	-0.47
Cc1cc(C)cc(N(CC(=O)N/N=C/c2ccncc2)S(=O)(=O)c2ccccc2)c1	6	75*	i	-3	3.1
COc1cc2cc(/C=C/C(=O)c3ccco3)c(Cl)nc2cc1OC	4	76*	i	2	-2.2
CCN(C(C)=O)c1cccc2ccccc12	1	0	i	-5	-0.69
CCOc1ccc2nc(SCC(=O)N3c4ccccc4Sc4ccccc43)c(C#N)cc2c1	3	62*	i	-3	0.95
COc1cc(C)c(Cl)cc1S(=O)(=O)n1cnc2ccccc21	1	31	x	-8	-0.53
CCOC(=O)Cc1nnc(NC(=O)C(CC)Sc2nnc3c4ccccc4n(C)c3n2)s1 (centres undefined)	5	-10	i	x	-0.17
SMILES	MT stabilize HCS	L major viab	HSV augment	bCat nuc transl	Dynein transport
OCCN(Cc1ccccc1)CC(O)COc1ccc(-c2ccccc2)cc1 (centres undefined)	2	39	i	3	-0.61
O=C(N=Nc1c(O)[nH]c2ccccc12)c1cccc(S(=O)(=O)N2CCCCC2)c1	4	61*	i	0	-0.0075
CC(C)(C)c1ccc(S(=O)(=O)Nc2cccc(C3OCCCO3)c2)cc1	3	86*	i	1	-0.27
CCCN(CCC)CCCNC(=O)c1cn(CC)c2ccc(S(=O)(=O)N3CCc4ccccc4C3)cc2c1=O	5	99*	x	-1	0.5
COc1ccc(-c2noc(=O)n2CC(=O)N2CCC(Cc3ccccc3)CC2)cc1	2	96*	i	-2	-0.42
O=C(c1ccccc1)N1CCN(C2c3cccc4cccc(c34)C2NS(=O)(=O)c2ccccc2)CC1 (centres undefined)	2	99*	i	5	0.69
Cc1nn(CC(=O)Nc2nccs2)c(C)c1[N+](=O)[O-]	2	-6	i	-4	0.6
O=[N+]([O-])c1cc(Br)c(O)c(C=Nc2ccc(N3CCOCC3)cc2)c1	5	3	i	1	-0.44
CN1CCC(N(C)C(=O)c2sc3cc(F)ccc3c2Cl)CC1	4	90*	i	4	0.77
CCOC(=O)C(C(=O)Nc1cccc(C)n1)C1CCCCC1 (centres undefined)	5	4	i	-1	-0.52
Cn1nnnc1SCCNCc1ccc(Cl)cc1	2	0	i	-3	0.76
Cc1ccc(SC(C)C(=O)NCc2ccncc2)cc1 (centres undefined)	2	-1	i	0	1.2
Cc1cccc(C)c1Nc1c(-c2ccsc2)nc2ncccn12	4	80*	i	-3	-0.48
COc1cc(CNn2c(C)n[nH]c2=S)cc(Br)c1OCc1ccc(F)cc1	5	-1	i	x	-0.42
COc1ccc(S(=O)(=O)N2CCC(CN3C(=O)c4cccc5cccc(c45)C3=O)CC2)cc1	3	98*	i	1	0.36
CC1Cc2ccccc2N1C(=O)CSc1nnc2sc3ccccc3n12 (centres undefined)	1	4	i	x	-0.81
COc1ccc(NC(=O)c2ccc(Cl)c(NC(=O)c3ccncc3)c2)cc1	1	76*	i	2	0.72
COC(=O)CCC(=O)NC(=S)Nc1sc(C)c(C)c1C(N)=O	21*	45	i	1	-0.16
COc1ccccc1NC(=O)Cn1cncc1-c1ccc([N+](=O)[O-])cc1	3	-5	x	-2	0.44
Cc1nc2ncnn2c(C)c1CCC(=O)N1CCN(Cc2ccccc2)CC1	3	0	i	-9	-0.081
CC(=O)c1ccc(Nc2c3c(nc4ccccc24)CCCC3)cc1	x	x	i	1	1.1
O=C(OCn1ncc(Cl)c(Cl)c1=O)c1ccc(F)cc1	2	98*	i	x	-2.9
CCC(=O)c1c(NC(C)C)cc(C)oc1=O	5	-6	i	-1	-0.06
